This is an account of results in paper PMC5594746 (Journal of biomolecular screening, 2016).

One may read the pEC50 as the EC50 on a negative log10 scale, so that one unit is a factor of ten.

The structures appear in SMILES notation. pEC50: −log10 of the molar value.

In assay [1] the test system is V2R + DOX. The assay can be described thus: V2R + Dox cAMP counterscreen. The class given is cell-based. The following applies: Tet minus promoter inactive, no receptor protein made. The gist of the method: (§1)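 Cryopreserved cells carrying tet-regulated hV2R L83Q were thawed and plated at 2,000/well in growth medium. Compound was pin-added (0.4% DMSO), then incubated 17 h at 37 °C, 5% CO2. Cells were stimulated with 5 μM vasopressin (final) in serum-free medium containing 2.5 mM IBMX for 2 h. After 10 min at room temperature, cAMP-Glo was added (19 min), then Kinase-Glo (10 min). Luminescence, inversely proportional to cAMP, was read.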
On the technique in general: A counterscreen serves to expose hits that act by an unwanted route or on another target.

In assay [2] the target is V2R. The settings on record: regardless of species tested; cited from earlier work.
Assay [3] deals with NDI associated V2R mutants. The settings on record: cited from earlier work.
For assay [4], the target named is mutant hV2R [L83Q] (Homo sapiens, UniProt P30518, L83Q). The assay can be described thus: V2R pharmacoperone cAMP luminescence. The class given is cell-based. The following applies: for activity as powder (active = EC50 ≤ 5 μM): de novo powder samples, titration assay, tested for the first time as powders. The gist of the method: as §1

As to `CCOc1ccc2c(c1)C1(CCC(OCCN3CCOCC3)CC1)C(=O)N2S(=O)(=O)c1ccc(C(=O)NC(C)(C)C)cc1OC` (stereo not shown) [SR121463], the “response of + Dox cells” value in assay [1] is recorded as “non-responsive”. Further, the Ki entry in assay [2] is “low nanomolar”. In addition, in assay [3], the “number of NDI associated V2R mutants on which active” value is “at least 8”. For `CN[C@@H]1C[C@H]2O[C@@](C)([C@@H]1OC)n1c3ccccc3c3c4c(c5c6ccccc6n2c5c31)C(=O)NC4` [staurosporine, reference compound], the “% activation, primary screen” value in assay [4] (singlicate, nominal 5.22 μM, normalized to SR121463 high control) was ≤ −50%.

`Cc1ccc2nc(NC(=O)c3cc(I)ccc3Cl)sc2c1` [SR-01000405773]: the “activity as powder (active = EC50 ≤ 5 μM)” value (“activity as powder” below) in assay [4] is listed as “lack of activity”. On the same count and under the same terms, under `COc1ccc2nc(NC(=O)c3ccc(S(=O)(=O)N4CCCCC4)cc3)sc2c1` [SR-01000393329] stands “lack of activity”; under `O=C(Nc1nc2ccc(F)cc2s1)c1ccc(S(=O)(=O)N2CCCCC2)cc1` [SR-01000442043], “lack of activity”. `COc1ccc(-c2csc(NC(=O)c3ccc(S(=O)(=O)N4CC(C)CC(C)C4)cc3)n2)cc1C` (stereo not shown) [SR-01000443595] had a pEC50 in assay [4] (de-novo powder sample, CRC format) of 7.15. In the case of `Cc1ccc2nc(NC(=O)c3cccc(Cl)c3)sc2c1` [SR-01000461570], the “activity as powder” value in assay [4] is given as “lack of activity”. Take `CCN(CC)S(=O)(=O)c1ccc(C(=O)Nc2nc3ccc(Cl)cc3s2)cc1` [SR-01000392254]: in assay [4], the “activity as powder” value is given as “lack of activity”.
